Consider five molecules from ChEMBL document CHEMBL1158479, “Synthesis and preliminary in vitro biological evaluation of 4-[(4-hydroxyphenyl)sulfanyl]but-3-en-2-one, a 4-mercaptophenol derivative designed as a novel bifunctional antimelanoma agent” (J Med Chem, 2009).

Data set [1] in a line: Cytotoxicity against mouse B16-F1 cells at 100 uM after 48 hrs by MTT assay relative to control in presence of 1-phenyl-2-thiourea. The class given is functional. On the technique in general: Formazan colour is commonly taken as a measure of viable cells.
Data set [2] can be described thus: Cytotoxicity against mouse B16-F1 cells at 100 uM after 48 hrs by MTT assay relative to control in presence of N-acetyl-L-cysteine. The data set is classed as functional.
Data set [3] is described as follows: Cytotoxicity against mouse B16-F1 cells at 100 uM after 48 hrs by MTT assay relative to control. The class given is functional.
Data set [4] deals with glutathione S-transferase. The experiment in a line: Stability assessed as half life at pH 7.4 in presence of rat glutathione S-transferase. The data set is classed as ADME.
Data set [5] deals with glutathione S-transferase. The experiment in a line: Stability assessed as half life at pH 8 in presence of rat glutathione S-transferase. The data set is classed as ADME.
The test system of data set [6] is glutathione S-transferase. The experiment in a line: Stability assessed as half life in presence of rat glutathione S-transferase. The data set is classed as ADME.
Data set [7] deals with glutathione S-transferase. The experiment in a line: Stability assessed as half life at pH 7.4 in presence of rat glutathione S-transferase in liver cytosol. The data set is classed as physicochemical. The method, boiled down: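 The GSH reaction was run at pH 7.4 with and without rat liver cytosol, which served as the glutathione S-transferase source. t1/2 was derived from the time course of reaction with GSH.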

A short description of data set [8]: Cytotoxicity against mouse B16-F1 cells after 48 hrs by MTT assay. The data set is classed as functional, cell-based.
Substrate in data set [9]: O=C(O)CCSc1ccc(O)cc1
The experiment in a line: (§1) Activity of mushroom tyrosinase assessed as o-quinone formation. The following applies: Agaricus bisporus. Put shortly: (§2)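 Mushroom tyrosinase kinetics were run by measuring the initial rate of enzyme-catalyzed o-quinone formation over increasing substrate concentrations. Km and Vmax were derived from these rates, and kcat and kcat/Km were calculated from them.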

Substrate in data set [10]: O=C(O)CSc1ccc(O)cc1
The data set is described as §1. The following applies: Agaricus bisporus. Put shortly: as §2

Substrate in data set [11]: COc1ccc(O)cc1
The data set is described as §1. To be noted: Agaricus bisporus. The method, boiled down:
as §2

Substrate in data set [12]: O=C(O)CCSc1ccc(O)cc1
The experiment in a line: (§3) Ratio of Kcat to Km of mushroom tyrosinase. The following applies: Agaricus bisporus. Put shortly: as §2

Substrate in data set [13]: O=C(O)CSc1ccc(O)cc1
The description is as §3. To be noted: Agaricus bisporus. The method, boiled down: as §2

Substrate in data set [14]: COc1ccc(O)cc1
The description is as §3. The following applies: Agaricus bisporus. The method, boiled down: as §2

The term half-life denotes how long it takes for the measured level to halve. A word on the IC50: it is the concentration at which inhibition is half-maximal. A low value points to greater potency in that assay. What is called Km is the concentration of substrate that gives half-maximal velocity. In general, kcat refers to the number of substrate molecules converted per active site and unit of time at saturation.

Consider `COc1ccc(O)cc1` [MEQUINOL], for which the Activity came out at 78.7% in data set [1], 60% in [2] and 61.3% in data set [3].
For `CC(=O)/C=C/Sc1ccc(O)cc1`, the half-life in [4] is 20.5 min; in data set [5], 6.1 min; in data set [6] it was 2.2 min.
Take `Oc1ccc(SSc2ccc(O)cc2)cc1`: the values for the Activity in data set [1], in [2] and in data set [3] were 0%, 22.5% and 0.2%, respectively. The half-life in data set [7] is less than 1 min. Also, the IC50 in data set [8] came out at 21.2 µM.
On to `CC(=O)/C=C\Sc1ccc(O)cc1`, for which the half-life in data set [4] came out at 38.6 min; in data set [5], 18.4 min; in [6], 7.24 min.

B1: Tyrosinase (Agaricus bisporus), O42713 (protein)
chain: MSLIATVGPTGGVKNRLNIVDFVKNEKFFTLYVRSLELLQAKEQHDYSSFFQLAGIHGLPFTEWAKERPSMNLYKAGYCTHGQVLFPTWHRTYLSVLEQILQGAAIEVAKKFTSNQTDWVQAAQDLRQPYWDWGFELMPPDEVIKNEEVNITNYDGKKISVKNPILRYHFHPIDPSFKPYGDFATWRTTVRNPDRNRREDIPGLIKKMRLEEGQIREKTYNMLKFNDAWERFSNHGISDDQHANSLESVHDDIHVMVGYGKIEGHMDHPFFAAFDPIFWLHHTNVDRLLSLWKAINPDVWVTSGRNRDGTMGIAPNAQINSETPLEPFYQSGDKVWTSASLADTARLGYSYPDFDKLVGGTKELIRDAIDDLIDERYGSKPSSGARNTAFDLLADFKGITKEHKEDLKMYDWTIHVAFKKFELKESFSLLFYFASDGGDYDQENCFVGSINAFRGTAPETCANCQDNENLIQEGFIHLNHYLARDLESFEPQDVHKFLKEKGLSYKLYSRGDKPLTSLSVKIEGRPLHLPPGEHRPKYDHTQARVVFDDVAVHVIN
Regarding B1, the figures for the Km in data set [9], in data set [10] and in data set [11] were 31.5 µM, 22.4 µM and 46.8 µM, respectively. In addition, the values for the kcat in data set [9], in data set [10] and in [11] were 0.972 s⁻¹, 0.461 s⁻¹ and 0.24 s⁻¹, respectively. In addition, the kcat/Km in [12] is 31000; in [13], 20600; in data set [14], 5140.
